Test results taken from ChEMBL document CHEMBL5620363, “HIV-1 protease inhibitors with a P1 phosphonate modification maintain potency against drug-resistant variants by increased interactions with flap residues” (Eur J Med Chem, 2023).
pEC50, pKi: −log10 of the molar value.

Legend:
Protease [1] = molecular target: Protease (Human immunodeficiency virus 1, UniProt Q9YQ12, I84V); assay: (§1) Binding affinity to drug-resistant HIV-1 protease I84V mutant expressed in Escherichia coli TAP-106 cells assessed as inhibition constant using a EDANS/DABCYL FRET-peptide substrate preincubated for 1 hr followed by substrate addition measured after 1 hr by fluorogenic assay
Protease (Human immunodeficiency virus 1, UniProt Q9YQ12, I84V), sequence (Q9YQ12 entry or part of it I84V): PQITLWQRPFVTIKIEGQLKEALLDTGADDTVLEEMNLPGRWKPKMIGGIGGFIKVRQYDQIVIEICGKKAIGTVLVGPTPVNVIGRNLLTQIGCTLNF

Protease [2] = molecular target: Protease (Human immunodeficiency virus 1, UniProt Q9YQ12, A71V/I50V); assay: Binding affinity to drug-resistant HIV-1 protease I50V/A71V mutant expressed in Escherichia coli TAP-106 cells assessed as inhibition constant using a EDANS/DABCYL FRET-peptide substrate preincubated for 1 hr followed by substrate addition measured after 1 hr by fluorogenic assay
Protease (Human immunodeficiency virus 1, UniProt Q9YQ12, A71V/I50V), sequence (Q9YQ12 entry or part of it A71V/I50V): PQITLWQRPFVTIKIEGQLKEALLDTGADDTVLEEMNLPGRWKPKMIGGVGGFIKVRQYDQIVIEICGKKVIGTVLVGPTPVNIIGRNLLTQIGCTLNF

[3] = as §1, with “I13V/G16E/V32I/L33F/K45I/M46I/V82F/I84V” for “I84V”; parameters: species or system Human immunodeficiency virus 1
[4] = as §1, with “I13V/G16E/V32I/L33F/K45I/M46I/V82F/I84V/A71V/L76V” for “I84V”; parameters: species or system Human immunodeficiency virus 1
[5] = as §1, with “I13V/G16E/V32I/L33F/K45I/M46I/V82F/I84V/A71V/L76V/I54L” for “I84V”; parameters: species or system Human immunodeficiency virus 1
[6] = test system: Human immunodeficiency virus 1; assay: Antiviral activity against wild-type HIV-1 NL4-3 infected in human TZM-bl cells using virus particles harvested from 18 hrs drug-treated HEK293T cells harboring viral transfection assessed as reduction in viral infection measured after 48 hrs in TZM-bl cells by luciferase based assay; assay type: functional, organism-based; conditions: Human immunodeficiency virus 1, NL4-3, TZM-bl
HEK-293T = assay: (§2) Cytotoxicity against HEK293T cells incubated for 48 hrs by absorbance based assay; assay type: toxicity, cell-based; conditions: human, hek-293t, 48 h
TZM = assay: Cytotoxicity against human TZM-bl cells incubated for 48 hrs by absorbance based assay; assay type: toxicity, cell-based
in vitro = conditions: human
[7] = test system: Human immunodeficiency virus 1; assay: (§3) Antiviral activity against wild-type HIV-1 NL4-3 infected in human TZM-bl cells using virus particles harvested from 24 hrs drug-treated human CEM cells infected with virus assessed as reduction in viral infection measured after 48 hrs in TZM-bl cells by Firefly luciferase based assay; assay type: functional, organism-based; conditions: Human immunodeficiency virus 1, NL4-3, TZM-bl
Summary of the method: (§4)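 Virus stocks grown by infecting 3 × 10^6 CEM cells with virus at 37 °C for 2–3 h, then RPMI with medium changes every 48 h until CPE. Infected CEM cells plated onto five-fold serial inhibitor dilutions in RPMI (top 100 μM).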

[8] = test system: Human immunodeficiency virus 1; assay: Antiviral activity against drug-resistant HIV-1 harboring protease L10I/V11I/I13V/K14R/A22V/E35D/M36I/N37D/G48M/F53L/I54V/I62V/L63P/A71V/T74S/V82A/I84V/T91S/Q92K mutant infected in human TZM-bl cells using virus particles harvested from 24 hrs drug-treated human CEM cells infected with virus assessed as reduction in viral infection measured after 48 hrs in TZM-bl cells by Firefly luciferase based …; assay type: functional, organism-based; conditions: Human immunodeficiency virus 1, TZM-bl
[9] = test system: Human immunodeficiency virus 1; assay: as §3, with “drug-resistant” for “wild-type”, “harboring Gag mutation/protease I13V/G16E/V32I/L33F/K45I/M46I/A71V/L76V/V82F/I84V mutant” for “NL4-3”; assay type: functional, organism-based; conditions: Human immunodeficiency virus 1, TZM-bl; summary of the method: as §4
[10] = test system: Human immunodeficiency virus 1; assay: as §3, with “drug-resistant” for “wild-type”, “harboring RT mutation/protease I13V/G16E/V32I/L33F/K45I/M46I/A71V/L76V/V82F/I84V mutant” for “NL4-3”; assay type: functional, organism-based; conditions: Human immunodeficiency virus 1, TZM-bl; summary of the method: as §4
[11] = test system: Human immunodeficiency virus 1; assay: as §3, with “drug-resistant” for “wild-type”, “harboring protease L10F/V11I/I13V/V32I/L33F/K43T/M46L/I54L/A71V/V82I/I84V/L89M/T91S/Q92R mutant” for “NL4-3”; assay type: functional, organism-based; conditions: Human immunodeficiency virus 1, TZM-bl; summary of the method: as §4
[12] = test system: Human immunodeficiency virus 1; assay: as §3, with “drug-resistant” for “wild-type”, “harboring protease L10F/I15V/M46I/I47V/I50V/F53L/A71V/V82I/I84V/L89T mutant” for “NL4-3”; assay type: functional, organism-based; conditions: Human immunodeficiency virus 1, TZM-bl; summary of the method: as §4
[13] = test system: Human immunodeficiency virus 1; assay: as §3, with “drug-resistant” for “wild-type”, “harboring protease L10F/I13V/L33F/K45R/M46I/I47V/I50V/F53L/I54L/I66F/A71V/T74A/L76S/V82I mutant” for “NL4-3”; assay type: functional, organism-based; conditions: Human immunodeficiency virus 1, TZM-bl; summary of the method: as §4
[14] = test system: Human immunodeficiency virus 1; assay: Antiviral activity against DRV-resistant HIV-1 infected in human TZM-bl cells using virus particles harvested from 24 hrs drug-treated human CEM cells infected with virus assessed as reduction in viral infection measured after 48 hrs in TZM-bl cells by Firefly luciferase based assay; assay type: functional, organism-based; conditions: Human immunodeficiency virus 1, TZM-bl; summary of the method: as §4
[15] = as §2; assay type: toxicity, cell-based, HEK-293T; conditions: human, HEK293T cells

SMILES	pKi (Protease [1])	pKi (Protease [2])	pKi [3]	pKi [4]	pKi [5]	pEC50 [6]	CC50 (HEK-293T) [nM]	CC50 (TZM) [nM]	selectivity ratio (in vitro)	pEC50 [7]	pEC50 [8]	pEC50 [9]	pEC50 [10]	pEC50 [11]	pEC50 [12]	pEC50 [13]	pEC50 [14]	CC50 at 48 h [15] [nM]
CCOP(=O)(COc1ccc(C[C@H](NC(=O)O[C@H]2CO[C@H]3OCC[C@H]32)[C@H](O)CN(CC(C)C)S(=O)(=O)c2ccc3c(c2)OCO3)cc1)OCC	> 11.30	> 11.30	8.66	8.35	7.20	8.25	68000	> 100000	12	–	–	–	–	–	–	–	–	–
CCOP(=O)(COc1ccc(C[C@H](NC(=O)O[C@H]2CO[C@H]3OCC[C@H]32)[C@H](O)CN(C[C@@H](C)CC)S(=O)(=O)c2ccc(OC)cc2)cc1)OCC	> 11.30	> 11.30	9.11	8.43	7.98	8.02	33000	78000	3.45	–	–	–	–	–	–	–	–	–
CCOP(=O)(COc1ccc(C[C@H](NC(=O)O[C@H]2CO[C@H]3OCC[C@H]32)[C@H](O)CN(CC(CC)CC)S(=O)(=O)c2ccc(OC)cc2)cc1)OCC	> 11.30	> 11.30	9.11	8.90	8.66	8.29	22000	59000	–	8.30	> 8.00	7.42	7.07	–	–	–	–	–
CCOP(=O)(COc1ccc(C[C@H](NC(=O)O[C@H]2CO[C@H]3OCC[C@H]32)[C@H](O)CN(CC(CC)CC)S(=O)(=O)c2ccc(CO)cc2)cc1)OCC	> 11.30	> 11.30	8.66	7.49	7.09	7.77	69000	> 100000	4.06	–	–	–	–	–	–	–	–	–
CCC(CC)CN(C[C@@H](O)[C@H](Cc1ccccc1)NC(=O)O[C@H]1CO[C@H]2OCC[C@H]21)S(=O)(=O)c1ccc2c(c1)OCO2	–	–	–	–	–	–	–	–	–	8.22	–	–	–	5.24	5.19	< 4.00	6.11	–
CCOP(=O)(COc1ccc(C[C@H](NC(=O)O[C@H]2CO[C@H]3OCC[C@H]32)[C@H](O)CN(C[C@@H](C)CC)S(=O)(=O)c2ccc(CO)cc2)cc1)OCC	> 11.30	> 11.30	8.30	7.28	6.99	7.56	–	–	> 3.66	–	–	–	–	–	–	–	–	> 100000
CCOP(=O)(COc1ccc(C[C@H](NC(=O)O[C@H]2CO[C@H]3OCC[C@H]32)[C@H](O)CN(CC(C)C)S(=O)(=O)c2ccc3ncsc3c2)cc1)OCC	> 11.30	> 11.30	9.03	8.72	7.82	7.98	45000	> 100000	4.33	–	–	–	–	–	–	–	–	–
CCOP(=O)(COc1ccc(C[C@H](NC(=O)O[C@H]2CO[C@H]3OCC[C@H]32)[C@H](O)CN(C[C@@H](C)CC)S(=O)(=O)c2ccc3ncsc3c2)cc1)OCC	> 11.30	> 11.30	8.74	8.92	8.04	8.00	23000	53000	2.32	–	–	–	–	–	–	–	–	–
CCOP(=O)(COc1ccc(C[C@H](NC(=O)O[C@H]2CO[C@H]3OCC[C@H]32)[C@H](O)CN(CC(CC)CC)S(=O)(=O)c2ccc3ncsc3c2)cc1)OCC	> 11.30	> 11.30	9.60	9.62	8.49	7.97	22000	43000	2.06	–	–	–	–	–	–	–	–	–
CCOP(=O)(COc1ccc(C[C@H](NC(=O)O[C@H]2CO[C@H]3OCC[C@H]32)[C@H](O)CN(CC(C)C)S(=O)(=O)c2ccc(OC)cc2)cc1)OCC	> 11.30	> 11.30	9.25	8.68	8.44	7.93	50000	> 100000	4.24	–	–	–	–	–	–	–	–	–
CCOP(=O)(COc1ccc(C[C@H](NC(=O)O[C@H]2CO[C@H]3OCC[C@H]32)[C@H](O)CN(C[C@@H](C)CC)S(=O)(=O)c2ccc3c(c2)OCO3)cc1)OCC	> 11.30	> 11.30	–	–	–	–	31000	> 100000	–	–	–	–	–	–	–	–	–	–
CC(C)CN(C[C@@H](O)[C@H](Cc1ccccc1)NC(=O)O[C@H]1CO[C@H]2OCC[C@H]21)S(=O)(=O)c1ccc(N)cc1	–	–	–	–	–	8.11	–	–	–	8.10	7.25	–	5.84	4.80	5.73	4.89	< 4.00	–
CCOP(=O)(COc1ccc(C[C@H](NC(=O)O[C@H]2CO[C@H]3OCC[C@H]32)[C@H](O)CN(C[C@@H](C)CC)S(=O)(=O)c2ccc(N)cc2)cc1)OCC	> 11.30	> 11.30	7.88	6.84	6.59	7.64	92000	> 100000	4.02	–	–	–	–	–	–	–	–	–
CCOP(=O)(COc1ccc(C[C@H](NC(=O)O[C@H]2CO[C@H]3OCC[C@H]32)[C@H](O)CN(CC(CC)CC)S(=O)(=O)c2ccc3c(c2)OCO3)cc1)OCC	> 11.30	> 11.30	9.43	8.80	8.16	8.51	21000	> 100000	–	8.52	> 8.00	–	–	–	–	–	–	–
CCOP(=O)(COc1ccc(C[C@H](NC(=O)O[C@H]2CO[C@H]3OCC[C@H]32)[C@H](O)CN(CC(CC)CC)S(=O)(=O)c2ccc(N)cc2)cc1)OCC	> 11.30	> 11.30	8.33	7.29	6.97	7.80	44000	96000	2.75	–	–	–	–	–	–	–	–	–
